From ChEMBL document CHEMBL2093137, “WHO-TDR NTD Screening”
Converted amounts (≈) assume the structure as drawn.

Assays:
[1] = WHO-TDR: Cytotoxicity; assay type: toxicity, cell-based; conditions: human, MRC5 cells
Plasmodium falciparum K1 = assay: WHO-TDR: Malaria; assay type: functional, organism-based, Homo sapiens; conditions: Erythrocyte
Outline: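 Previously published standard procedures, including a reference drug as positive control, were used to screen whole Plasmodium falciparum K1 parasites inside human red blood cells. IC50 is the measure of antiplasmodial potency. The compounds were a 10,000-member diverse Life Chemicals library.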

Trypanosoma cruzi = assay: WHO-TDR: Chagas disease; assay type: functional, organism-based, Homo sapiens; conditions: MRC5
Outline: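 Following previously published standard procedures, with a reference drug as positive control, a whole-organism assay was run on Trypanosoma cruzi Tulahuen CL2 beta-galactosidase strain amastigotes inside MRC-5SV2 human lung fibroblast host cells. The 10,000 compounds tested formed a diverse Life Chemicals library filtered for drug-likeness and reactive groups. Results are expressed as IC50 for antiparasitic potency.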

[2] = test system: Trypanosoma brucei brucei; assay: WHO-TDR: Human African Trypanosomiasis (HAT); assay type: functional, organism-based; conditions: Squib-427
Outline: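 In this whole-organism screen, the target was the bloodstream form of Trypanosoma brucei, strain Squib 427. A diverse set of 10,000 compounds from Life Chemicals, previously filtered for drug-likeness and reactive groups, was assayed by standard published procedures using reference drugs as positive controls. Each value is an IC50 for antiparasitic potency.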

Leishmania infantum = assay: WHO-TDR: Leishmaniasis; assay type: functional, organism-based, Mus musculus; conditions: Macrophage
Outline: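 Intracellular amastigotes of Leishmania infantum MHOM/MA(BE)/67, hosted in murine peritoneal macrophages, were exposed to compounds from a 10,000-member diverse library supplied by Life Chemicals. The library had been filtered for drug-likeness and reactive groups. The reported IC50 expresses antiparasitic potency.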

Schistosoma mansoni = assay: WHO-TDR: Schistosomiasis; assay type: functional; design: concentration or dose not given beside the values
Outline: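 Larval and/or adult Schistosoma mansoni (Puerto Rican strain) were tested whole against 10,000 diverse compounds from Life Chemicals. The procedure was a previously published standard one, using a reference drug as positive control. Results are expressed as percent inhibition and IC50.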

Onchocerca ochengi = assay: (§1) WHO-TDR: Onchocerciasis; assay type: functional; design: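 at 12.5 µM on microfilariae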
Outline: (§2)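 Onchocerca ochengi or Onchocerca lienalis, animal pathogens used as surrogates for the human parasite, were screened as whole microfilariae against a 10,000-compound diverse library from Life Chemicals. The reported measures of activity are percent inhibition and IC50.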

Onchocerca lienalis = assay: as §1; assay type: functional; design: concentration or dose not given beside the values; outline: as §2;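 note: at 12.5 µM on microfilariae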
Brugia malayi = assay: WHO-TDR: Lymphatic Filariasis; assay type: functional; design: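 tested at 10 µM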
Outline: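 Percent inhibition and IC50 describe activity against Brugia malayi microfilariae in a whole-organism screen. The screen used previously published standard procedures with reference drugs as positive controls. Compounds came from a diverse Life Chemicals library of 10,000, filtered for drug-likeness and reactive groups.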

| Compound | IC50 [1] [µg/mL] | IC50 (Plasmodium falciparum K1) [µg/mL] | IC50 (Trypanosoma cruzi) [µg/mL] | IC50 [2] [µg/mL] | IC50 (Leishmania infantum) [µg/mL] | % Inhibition (Schistosoma mansoni) [%] | % Inhibition (Onchocerca ochengi) [%] | % Inhibition (Onchocerca lienalis) [%] | % Inhibition (Brugia malayi) [%] |
| --- | --- | --- | --- | --- | --- | --- | --- | --- | --- |
| CCOC(=O)CCNC(=O)NCC1CC(=O)N(c2ccc(Cl)cc2)C1 (stereo not given) | > 11 | > 11 | > 11 | > 11 | > 11 | 0 | 100 | – | – |
| CN(Cc1ccco1)S(=O)(=O)c1ccc(C(=O)Nc2nnc(-c3ccccc3Cl)o2)cc1 | 0.807 (≈ 1.71 µM) | > 14.2 | 0.465 (≈ 0.983 µM) | 2.96 (≈ 6.25 µM) | > 14.2 | 0 | – | 0 | 0 |
| CN(Cc1ccco1)S(=O)(=O)c1ccc(C(=O)Nc2nnc(-c3cccs3)o2)cc1 | 2.5 (≈ 5.62 µM) | 6.65 (≈ 15 µM) | 0.456 (≈ 1.03 µM) | 4.22 (≈ 9.49 µM) | > 13.3 | 0 | – | 0 | 0 |
| CN(C)CCCN(C(=O)c1ccc(Br)s1)c1nc2ccccc2s1 | > 13.8 | 5.41 (≈ 12.8 µM) | 0.791 (≈ 1.86 µM) | 4.37 (≈ 10.3 µM) | > 13.8 | 0 | – | 11.35 | 0 |
| CN(C)CCN(C(=O)CCCS(=O)(=O)c1ccccc1)c1nc2ccc(F)cc2s1 | > 14.6 | > 14.6 | 0.759 (≈ 1.69 µM) | > 14.6 | > 14.6 | 0 | – | 12.34 | 33.33 |
| Cc1ccccc1Cn1cc(C(=O)Nc2cccc(Br)c2)ccc1=O | 9.51 (≈ 23.9 µM) | > 11.9 | 0.553 (≈ 1.39 µM) | 3.86 (≈ 9.71 µM) | > 11.9 | 0 | – | 26.7 | 0 |
| O=C(CCCS(=O)(=O)c1ccc(F)cc1)Nc1nc2c(s1)CSc1ccccc1-2 | > 13.5 | 6 (≈ 13.4 µM) | 5.29 (≈ 11.8 µM) | 4.36 (≈ 9.71 µM) | > 13.5 | 100 | – | 66.33 | 0 |
| Cc1ccc(C)c(-c2csc(NC(=O)CCCS(=O)(=O)c3ccc(F)cc3)n2)c1 | 0.999 (≈ 2.31 µM) | 9.42 (≈ 21.8 µM) | 0.588 (≈ 1.36 µM) | 4.2 (≈ 9.71 µM) | > 13 | 0 | – | 12.34 | 0 |
| O=C(Cn1c(S(=O)(=O)Cc2ccccc2)nc2ccccc21)N1CCN(c2ccccc2)CC1 | > 14.2 | 10.9 (≈ 22.9 µM) | > 14.2 | > 14.2 | 0.461 (≈ 0.971 µM) | 0 | – | 11.35 | 0 |
| Cc1ccc2sc(N(CCN(C)C)C(=O)C3CCN(S(=O)(=O)c4cccs4)CC3)nc2c1C | 1.94 (≈ 3.84 µM) | 3.81 (≈ 7.51 µM) | 0.772 (≈ 1.52 µM) | 5.21 (≈ 10.3 µM) | > 16.3 | 0 | – | 16.32 | 0 |
| O=C(CCSc1ccccc1)N(Cc1ccccn1)c1nc2ccccc2s1 | > 12.2 | 11.3 (≈ 28 µM) | 0.466 (≈ 1.15 µM) | > 12.2 | > 12.2 | 0 | – | 11.35 | 0 |
| CCS(=O)(=O)c1ccc(CC(=O)Nc2nc3c(s2)CCc2ccccc2-3)cc1 | 0.908 (≈ 2.2 µM) | 12.4 (≈ 30 µM) | 0.436 (≈ 1.06 µM) | 4.01 (≈ 9.71 µM) | > 12.4 | 0 | – | 0 | 0 |
| Cc1ccc2sc(N(Cc3cccnc3)C(=O)CSc3ccccc3)nc2c1C | > 12.6 | > 12.6 | 0.938 (≈ 2.24 µM) | > 12.6 | > 12.6 | 0 | – | 0 | 0 |
| CCCn1/c(=N/C(=O)C2=COCCO2)sc2c(C)ccc(OC)c21 | > 10.5 | 3.18 (≈ 9.13 µM) | 0.89 (≈ 2.55 µM) | > 10.5 | > 10.5 | 0 | – | 20 | 0 |
| CCN(C1CCCCC1)S(=O)(=O)c1ccc(C(=O)Nc2nnc(-c3ccc(F)cc3)o2)cc1 | 0.577 (≈ 1.22 µM) | > 14.2 | 0.459 (≈ 0.971 µM) | 0.966 (≈ 2.04 µM) | 4.59 (≈ 9.71 µM) | 0 | – | 46.7 | 0 |
| COc1ccc(Cl)c2sc(NC(=O)c3ccc4c(c3)OCCO4)nc12 | 3.43 (≈ 9.09 µM) | > 11.3 | 0.702 (≈ 1.86 µM) | 3.57 (≈ 9.49 µM) | 0.366 (≈ 0.971 µM) | 0 | – | 53.4 | 0 |
| CC(C)Sc1ccc(C(=O)Nc2nc(-c3ccccn3)cs2)cc1 | 3.11 (≈ 8.75 µM) | 0.138 (≈ 0.388 µM) | 0.368 (≈ 1.04 µM) | 0.341 (≈ 0.959 µM) | > 10.7 | 0 | – | 86.7 | 0 |
| C=CCn1/c(=N\C(=O)Cc2ccc(S(C)(=O)=O)cc2)sc2c(OC)ccc(OC)c21 | 13.2 (≈ 29.6 µM) | 11.2 (≈ 25.1 µM) | 4.07 (≈ 9.11 µM) | 0.462 (≈ 1.03 µM) | 4.34 (≈ 9.71 µM) | 0 | – | 13.3 | 0 |
| CS(=O)(=O)N1CCCc2cc(NC(=O)c3cc4ccccc4oc3=O)ccc21 | > 12 | > 12 | > 12 | > 12 | 0.387 (≈ 0.971 µM) | 0 | – | 0 | 0 |
| O=C(Cc1ccc(F)cc1)Nc1nc(-c2ccccn2)cs1 | > 9.4 | 2.97 (≈ 9.49 µM) | 0.334 (≈ 1.07 µM) | 0.308 (≈ 0.983 µM) | > 9.4 | 0 | – | 23.33 | 0 |
| Cc1nn(-c2ccccc2)c2ncc(C(=O)NCC3CCCO3)c(Cl)c12 (stereo not given) | 3.52 (≈ 9.49 µM) | > 11.1 | 0.392 (≈ 1.06 µM) | 0.376 (≈ 1.01 µM) | 3.6 (≈ 9.71 µM) | 0 | – | 66.7 | 0 |
| CC(=O)c1cccc(Nc2nc(Nc3ccc(F)c(Cl)c3)nc(N3CCOCC3)n2)c1 | 5.32 (≈ 12 µM) | 3.81 (≈ 8.61 µM) | 0.465 (≈ 1.05 µM) | 0.643 (≈ 1.45 µM) | > 13.3 | 25 | – | 0 | 0 |
